Experimental data taken from ChEMBL document CHEMBL4680229, “Design, synthesis and bioactivity study of N-salicyloyl tryptamine derivatives as multifunctional agents for the treatment of neuroinflammation” (Eur J Med Chem, 2020).
Calls of active or inactive are those of the source. The rule behind the calls is not given here.

system: BV-2; assay: Cytotoxicity against mouse BV-2 cells assessed as reduction in cell viability after 24 hrs by MTT assay; assay type: cell-based; settings: BV-2, 24 h
Method in brief: (§1)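 C6 or BV2 cells seeded at 1–5×10^5 per well; after 12 h exposed to 0, 6.25, 12.5, 25, 50 or 100 μM (final, DMSO <0.4%) for 24 h. MTT added for 4 h, dissolved in DMSO, read at 570 nm. IC50 as mean of three independent experiments run in triplicate.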

Structure (SMILES)	IC50
CNc1ccccc1C(=O)NCCc1c[nH]c2ccccc12	> 100 µM
Cc1ccc2[nH]cc(CCNC(=O)c3ccccc3Nc3ccccc3)c2c1	64.6 µM
O=C(NCCc1c[nH]c2ccccc12)c1ccc(O)cc1O	> 100 µM
Cc1ccc(O)c(C(=O)NCCc2c[nH]c3ccccc23)c1	> 100 µM
O=C(NCCc1c[nH]c2ccccc12)c1cc2ccccc2cc1O	> 100 µM
COc1ccc2[nH]cc(CCNC(=O)c3ccccc3Nc3ccccc3)c2c1	> 100 µM
CN(C)c1ccccc1C(=O)NCCc1c[nH]c2ccc(O)cc12	> 100 µM
Cc1c(Cl)cccc1Nc1ccccc1C(=O)NCCc1c[nH]c2ccccc12	54.6 µM
O=C(NCCc1c[nH]c2ccc(O)cc12)c1ccccc1O	> 100 µM
CN(C)c1ccccc1C(=O)NCCc1c[nH]c2ccccc12	> 100 µM
Cc1ccc2[nH]cc(CCNC(=O)c3ccccc3Nc3cccc(Cl)c3C)c2c1	73.7 µM
O=C(NCCc1c[nH]c2ccccc12)c1ccccc1Nc1ccccc1	> 100 µM

system: BV-2; assay: Antiinflammatory activity against LPS-induced mouse BV-2 cells assessed as decrease in INOS protein expression at 40 uM after 24 hrs by Western blot analysis relative to control; assay type: functional; set-up: scale not given: the % may be the effect or the level left; settings: not given
Method in brief: (§2)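 BV2 cells in DMEM with 10% FBS; LPS 1 μg/mL plus compound at 10, 20 or 40 μM final for 24 h. Lysates in RIPA with 1 mM PMSF; 30 μg protein on 8% SDS-PAGE and blotted for iNOS and COX-2, GAPDH as reference; ECL detection and densitometry; at least three independent experiments.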

Structure (SMILES)	Activity
O=C(NCCc1c[nH]c2ccccc12)c1ccccc1Nc1ccccc1	66%

system: not listed separately; assay: Antioxidant activity assessed as DPPH radical scavenging activity incubated for 30 mins; assay type: functional; settings: not given
Method in brief: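 Compound in ethanol at 2.5–40 μM final, mixed 1:1 with 700 μmol/L ethanolic DPPH; 30 min in the dark at room temperature, absorbance at 515 nm. Serotonin used as standard; EC50 from three independent experiments.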

EC50	Structure (SMILES)
> 100 µM	O=C(NCCc1c[nH]c2ccccc12)c1ccccc1Nc1ccccc1

molecular target: Prostaglandin G/H synthase 1 (Homo sapiens) (UniProt P23219); assay: Inhibition of human COX1 assessed as reduction in PGF2alpha formation using arachidonic acid as substrate incubated for 10 mins by ELISA; settings: not given

IC50	Structure (SMILES)
> 40 µM	CNc1ccccc1C(=O)NCCc1c[nH]c2ccccc12
27 µM	Cc1ccc2[nH]cc(CCNC(=O)c3ccccc3Nc3ccccc3)c2c1
> 40 µM	O=C(NCCc1c[nH]c2ccccc12)c1ccc(O)cc1O
> 40 µM	Cc1ccc(O)c(C(=O)NCCc2c[nH]c3ccccc23)c1
39.2 µM	O=C(NCCc1c[nH]c2ccccc12)c1cc2ccccc2cc1O
38.6 µM	COc1ccc2[nH]cc(CCNC(=O)c3ccccc3Nc3ccccc3)c2c1
1.74 µM	O=C(NCCc1c[nH]c2ccc(O)cc12)c1ccccc1O
0.47 µM	O=C(NCCc1c[nH]c2ccccc12)c1ccccc1Nc1ccccc1

system: not listed separately; assay: Inhibition of LPS-induced NO production in mouse BV-2 cells incubated for 24 hrs by Griess reagent based assay; assay type: functional, cell-based; settings: BV-2, 24 h
Method in brief: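 BV2 cells at 5×10^5 cells/mL, LPS 1 μg/mL plus compound at 2.5–40 μM final for 24 h. Supernatant nitrite measured with Griess reagent for 15 min at room temperature in the dark, 540 nm, against a NaNO2 standard curve; IC50 from three repeats.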

IC50	Structure (SMILES)
> 40 µM	CNc1ccccc1C(=O)NCCc1c[nH]c2ccccc12
> 40 µM	O=C(NCCc1c[nH]c2ccccc12)c1ccc(O)cc1O
> 40 µM	Cc1ccc(O)c(C(=O)NCCc2c[nH]c3ccccc23)c1
59 µM	O=C(NCCc1c[nH]c2ccccc12)c1cc2ccccc2cc1O
19.9 µM	COc1ccc2[nH]cc(CCNC(=O)c3ccccc3Nc3ccccc3)c2c1
> 40 µM	CN(C)c1ccccc1C(=O)NCCc1c[nH]c2ccc(O)cc12
> 40 µM	O=C(NCCc1c[nH]c2ccc(O)cc12)c1ccccc1O
22.9 µM	CN(C)c1ccccc1C(=O)NCCc1c[nH]c2ccccc12
25.9 µM	O=C(NCCc1c[nH]c2ccccc12)c1ccccc1Nc1ccccc1

system: C6; assay: Inhibition of LPS-induced TNFalpha production in rat C6 cells after 24 hrs by ELISA; assay type: functional, cell-based; settings: dose 10-40 µM
Method in brief: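 C6 cells at 5×10^5 cells/mL stimulated with LPS 10 μg/mL; compound at 10, 20 or 40 μM final for 24 h. Supernatant TNF-α measured by sandwich ELISA at 450 nm; at least three independent experiments.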

Structure (SMILES)	inhibition
O=C(NCCc1c[nH]c2ccccc12)c1ccccc1Nc1ccccc1	Dose-dependent effect

species on record: Homo sapiens; assay: Selectivity index, ratio of IC50 for inhibition of human COX1 to IC50 for inhibition of human COX2; settings: not given

Ratio IC50	Structure (SMILES)
18.4	Cc1ccc2[nH]cc(CCNC(=O)c3ccccc3Nc3ccccc3)c2c1
18	O=C(NCCc1c[nH]c2ccccc12)c1cc2ccccc2cc1O
14	COc1ccc2[nH]cc(CCNC(=O)c3ccccc3Nc3ccccc3)c2c1
2.18	O=C(NCCc1c[nH]c2ccc(O)cc12)c1ccccc1O
0.18	O=C(NCCc1c[nH]c2ccccc12)c1ccccc1Nc1ccccc1

molecular target: Prostaglandin G/H synthase 2 (Homo sapiens) (UniProt P35354); assay: Inhibition of human COX2 assessed as reduction in PGF2alpha formation using arachidonic acid as substrate incubated for 10 mins by ELISA; settings: not given
Sequence (P35354 whole entry, looked up): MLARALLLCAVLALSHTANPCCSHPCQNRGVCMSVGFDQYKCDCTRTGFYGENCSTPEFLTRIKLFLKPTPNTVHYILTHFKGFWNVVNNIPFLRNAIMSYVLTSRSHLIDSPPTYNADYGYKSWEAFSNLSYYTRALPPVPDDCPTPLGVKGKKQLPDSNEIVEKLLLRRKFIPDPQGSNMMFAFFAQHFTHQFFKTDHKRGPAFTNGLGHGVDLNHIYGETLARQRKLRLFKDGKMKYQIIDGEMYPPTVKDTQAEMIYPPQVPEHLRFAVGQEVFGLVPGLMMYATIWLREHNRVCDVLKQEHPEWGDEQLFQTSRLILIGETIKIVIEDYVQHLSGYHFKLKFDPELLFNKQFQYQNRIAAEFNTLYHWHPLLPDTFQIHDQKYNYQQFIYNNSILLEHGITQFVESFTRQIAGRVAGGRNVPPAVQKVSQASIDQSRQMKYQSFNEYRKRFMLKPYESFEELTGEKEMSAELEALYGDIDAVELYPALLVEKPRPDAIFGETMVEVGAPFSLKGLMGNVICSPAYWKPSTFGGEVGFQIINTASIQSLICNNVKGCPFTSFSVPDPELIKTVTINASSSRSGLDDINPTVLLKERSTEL

IC50	Structure (SMILES)
> 40 µM	CNc1ccccc1C(=O)NCCc1c[nH]c2ccccc12
1.47 µM	Cc1ccc2[nH]cc(CCNC(=O)c3ccccc3Nc3ccccc3)c2c1
25 µM	O=C(NCCc1c[nH]c2ccccc12)c1ccc(O)cc1O
> 40 µM	Cc1ccc(O)c(C(=O)NCCc2c[nH]c3ccccc23)c1
2.18 µM	O=C(NCCc1c[nH]c2ccccc12)c1cc2ccccc2cc1O
2.76 µM	COc1ccc2[nH]cc(CCNC(=O)c3ccccc3Nc3ccccc3)c2c1
0.57 µM	CN(C)c1ccccc1C(=O)NCCc1c[nH]c2ccc(O)cc12
14.5 µM	Cc1c(Cl)cccc1Nc1ccccc1C(=O)NCCc1c[nH]c2ccccc12
0.8 µM	O=C(NCCc1c[nH]c2ccc(O)cc12)c1ccccc1O
> 40 µM	CN(C)c1ccccc1C(=O)NCCc1c[nH]c2ccccc12
9.72 µM	Cc1ccc2[nH]cc(CCNC(=O)c3ccccc3Nc3cccc(Cl)c3C)c2c1
2.62 µM	O=C(NCCc1c[nH]c2ccccc12)c1ccccc1Nc1ccccc1

system: C6; assay: Antiinflammatory activity against LPS-induced rat C6 cells assessed as decrease in GFAP protein expression at 20 uM after 24 hrs by DAPI staining based confocal laser microscopic method; assay type: functional, cell-based; settings: not given
Method in brief: (§3)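 Cells on glass slides with compound at 20 μM final for 24 h: C6 with LPS 10 μg/mL stained for GFAP, BV2 with LPS 1 μg/mL stained for Iba-1. Fixed in 4% paraformaldehyde, blocked in 1% BSA/0.3% Triton X-100, primary antibody 1:100 overnight at 4 °C, secondary 1:200, DAPI mount, confocal imaging. Intensity given as % of LPS group, n = 3.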

Structure (SMILES)	Activity
O=C(NCCc1c[nH]c2ccccc12)c1ccccc1Nc1ccccc1	Active

system: BV-2; assay: Antiinflammatory activity against LPS-induced mouse BV-2 cells assessed as decrease in iba-1 protein expression at 20 uM after 24 hrs by DAPI staining based confocal laser microscopic method; assay type: functional, cell-based; settings: not given; method in brief: as §3

Structure (SMILES)	Activity
O=C(NCCc1c[nH]c2ccccc12)c1ccccc1Nc1ccccc1	Active

system: C6; assay: Cytotoxicity against rat C6 cells assessed as reduction in cell viability after 24 hrs by MTT assay; assay type: cell-based; settings: C6, 24 h; method in brief: as §1

Structure (SMILES)	IC50
CNc1ccccc1C(=O)NCCc1c[nH]c2ccccc12	> 100 µM
Cc1ccc2[nH]cc(CCNC(=O)c3ccccc3Nc3ccccc3)c2c1	87.9 µM
O=C(NCCc1c[nH]c2ccccc12)c1ccc(O)cc1O	> 100 µM
Cc1ccc(O)c(C(=O)NCCc2c[nH]c3ccccc23)c1	> 100 µM
O=C(NCCc1c[nH]c2ccccc12)c1cc2ccccc2cc1O	> 100 µM
COc1ccc2[nH]cc(CCNC(=O)c3ccccc3Nc3ccccc3)c2c1	89.3 µM
CN(C)c1ccccc1C(=O)NCCc1c[nH]c2ccc(O)cc12	> 100 µM
Cc1c(Cl)cccc1Nc1ccccc1C(=O)NCCc1c[nH]c2ccccc12	71.1 µM
O=C(NCCc1c[nH]c2ccc(O)cc12)c1ccccc1O	> 100 µM
CN(C)c1ccccc1C(=O)NCCc1c[nH]c2ccccc12	> 100 µM
Cc1ccc2[nH]cc(CCNC(=O)c3ccccc3Nc3cccc(Cl)c3C)c2c1	66.1 µM
O=C(NCCc1c[nH]c2ccccc12)c1ccccc1Nc1ccccc1	115 µM

system: C6; assay: Inhibition of LPS-induced NO production in rat C6 cells incubated for 24 hrs by Griess reagent based assay; assay type: functional, cell-based; settings: C6, 24 h
Method in brief: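 C6 cells at 5×10^5 cells/mL, LPS 10 μg/mL plus compound at 2.5–40 μM final for 24 h. Nitrite measured with Griess reagent at 540 nm against a NaNO2 standard; IC50 from three repeats.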

IC50	Structure (SMILES)
> 40 µM	CNc1ccccc1C(=O)NCCc1c[nH]c2ccccc12
> 40 µM	O=C(NCCc1c[nH]c2ccccc12)c1ccc(O)cc1O
> 40 µM	Cc1ccc(O)c(C(=O)NCCc2c[nH]c3ccccc23)c1
13.2 µM	O=C(NCCc1c[nH]c2ccccc12)c1cc2ccccc2cc1O
7.61 µM	COc1ccc2[nH]cc(CCNC(=O)c3ccccc3Nc3ccccc3)c2c1
> 40 µM	CN(C)c1ccccc1C(=O)NCCc1c[nH]c2ccc(O)cc12
> 40 µM	O=C(NCCc1c[nH]c2ccc(O)cc12)c1ccccc1O
> 40 µM	CN(C)c1ccccc1C(=O)NCCc1c[nH]c2ccccc12
15.3 µM	O=C(NCCc1c[nH]c2ccccc12)c1ccccc1Nc1ccccc1

system: BV-2; assay: Inhibition of LPS-induced TNFalpha production in mouse BV-2 cells after 24 hrs by ELISA; assay type: functional, cell-based; settings: dose 10-40 µM
Method in brief: (§4)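 BV2 cells at 5×10^5 cells/mL stimulated with LPS 1 μg/mL; compound at 10, 20 or 40 μM final for 24 h, DMSO in blanks. Supernatant TNF-α and IL-10 measured by sandwich ELISA and PGE2 by competitive ELISA, OD at 450 nm; at least three independent experiments.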

Structure (SMILES)	inhibition
O=C(NCCc1c[nH]c2ccccc12)c1ccccc1Nc1ccccc1	Dose-dependent effect

system: BV-2; assay: Antiinflammatory activity against LPS-induced mouse BV-2 cells assessed as decrease in ROS production at 10 to 40 uM after 6 hrs by DCFH-DA fluorescence probe based flow cytometric analysis; assay type: functional, cell-based; settings: dose 10-40 µM
Method in brief: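 BV2 cells with LPS 1 μg/mL and compound at 10, 20 or 40 μM for 6 h, then DCFH-DA 20 μM final for 30 min at 37 °C. Washed in cold PBS and read by flow cytometry, excitation 485 nm and emission 530 nm.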

Structure (SMILES)	Activity
O=C(NCCc1c[nH]c2ccccc12)c1ccccc1Nc1ccccc1	Active

system: BV-2; assay: Antiinflammatory activity against LPS-induced mouse BV-2 cells assessed as decrease in COX2 protein expression at 40 uM after 24 hrs by Western blot analysis; assay type: functional, cell-based; settings: not given; method in brief: as §2

Structure (SMILES)	Activity
O=C(NCCc1c[nH]c2ccccc12)c1ccccc1Nc1ccccc1	Active

system: BV-2; assay: Antiinflammatory activity against LPS-induced mouse BV-2 cells assessed as increase in IL-10 production at 40 uM after 24 hrs by ELISA; assay type: functional, cell-based; settings: not given; method in brief: as §4

Structure (SMILES)	Activity
O=C(NCCc1c[nH]c2ccccc12)c1ccccc1Nc1ccccc1	inactive
